Data reported in ChEMBL document CHEMBL1149869, “Antifungal and antimycobacterial activity of 1-(3,5-diaryl-4,5-dihydro-1H-pyrazol-4-yl)-1H-imidazole derivatives” (2008).
Converted amounts (≈) assume the structure as drawn.

Assays:
Format in all cases: functional
Candida albicans [1] = assay: Antifungal activity against Candida albicans 685 after 24 hrs
Procedure, shortened: (§1)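 Clinical isolate C. albicans 685 tested by NCCLS (1997) reference broth method; compound stocks 2 mg/mL in DMSO; miconazole and amphotericin B as standards; MIC read after 24 and 48 h incubation, each determined twice in duplicate experiments.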

Candida albicans [2] = assay: Antifungal activity against Candida albicans 685 after 48 hrs; procedure, shortened: as §1
[3] = tested on: Mycobacterium tuberculosis; assay: Antitubercular activity against Mycobacterium tuberculosis H37Rv micro-dilution Resazurin assay
Procedure, shortened: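 Microdilution Resazurin assay (MRA) run for 1 week against reference strain M. tuberculosis H37Rv. Compound stocks were 2 mg/mL in DMSO, with DMSO tested up to 2% (v/v). MIC was the lowest concentration preventing the blue-to-pink Resazurin colour change, read visually twice in duplicate experiments. Viable counts on agar from control and test wells.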

| Structure (SMILES) | MIC (Candida albicans [1]) [µg/mL] | MIC (Candida albicans [2]) [µg/mL] | MIC [3] [µg/mL] |
| --- | --- | --- | --- |
| CN1N=C(c2ccc(Br)cc2)[C@@H](n2ccnc2)[C@H]1c1ccc(Br)cc1 (racemic) | 0.06 (≈ 0.13 µM) | 0.06 (≈ 0.13 µM) | 8 (≈ 17.4 µM) |
| Cc1ccc(C2=NN(C)[C@H](c3ccc(C)cc3)[C@@H]2n2ccnc2)cc1 (racemic) | 4 (≈ 12.1 µM) | 64 (≈ 194 µM) | 16 (≈ 48.4 µM) |
| Brc1ccc(C2=NN[C@H](c3ccc(Br)cc3)[C@H]2n2ccnc2)cc1 (racemic) | 4 (≈ 8.97 µM) | 8 (≈ 17.9 µM) | 8 (≈ 17.9 µM) |
| Clc1ccc(C2=NN[C@H](c3ccc(Cl)cc3)[C@H]2n2ccnc2)cc1 (racemic) | 4 (≈ 11.2 µM) | 16 (≈ 44.8 µM) | 8 (≈ 22.4 µM) |
| Clc1ccc(C2=NN[C@H](c3ccc(Cl)cc3Cl)[C@H]2n2ccnc2)c(Cl)c1 (racemic) | 8 (≈ 18.8 µM) | 64 (≈ 150 µM) | 8 (≈ 18.8 µM) |
| CN1N=C(c2ccc(Cl)cc2)[C@@H](n2ccnc2)[C@H]1c1ccc(Cl)cc1 (racemic) | 0.06 (≈ 0.162 µM) | 0.06 (≈ 0.162 µM) | 8 (≈ 21.5 µM) |
| CN1N=C(c2ccc(Cl)cc2Cl)[C@@H](n2ccnc2)[C@H]1c1ccc(Cl)cc1Cl (racemic) | 0.12 (≈ 0.273 µM) | 32 (≈ 72.7 µM) | 16 (≈ 36.4 µM) |
| Cc1ccc(C2=NN[C@@H](c3ccc(C)cc3)[C@@H]2n2ccnc2)cc1 (racemic) | 8 (≈ 25.3 µM) | 64 (≈ 202 µM) | 16 (≈ 50.6 µM) |
| c1ccc(C2=NN(c3ccccc3)[C@H](c3ccccc3)[C@H]2n2ccnc2)cc1 (racemic) | 0.06 (≈ 0.165 µM) | 1 (≈ 2.74 µM) | 8 (≈ 22 µM) |
| Cc1ccc(C2=NN(c3ccccc3)[C@H](c3ccc(C)cc3)[C@H]2n2ccnc2)cc1 (racemic) | 8 (≈ 20.4 µM) | 64 (≈ 163 µM) | 4 (≈ 10.2 µM) |
| Brc1ccc(C2=NN(c3ccccc3)[C@H](c3ccc(Br)cc3)[C@H]2n2ccnc2)cc1 (racemic) | 1 (≈ 1.91 µM) | 64 (≈ 123 µM) | 8 (≈ 15.3 µM) |
| Clc1ccc(C2=NN(c3ccccc3)[C@H](c3ccc(Cl)cc3Cl)[C@H]2n2ccnc2)c(Cl)c1 (racemic) | 2 (≈ 3.98 µM) | > 64 | 4 (≈ 7.96 µM) |
| Cc1ccc(C2=NN(c3ccc(F)cc3)[C@H](c3ccc(C)cc3)[C@H]2n2ccnc2)cc1 (racemic) | 64 (≈ 156 µM) | 64 (≈ 156 µM) | 4 (≈ 9.74 µM) |
| Fc1ccc(N2N=C(c3ccc(Cl)cc3)[C@H](n3ccnc3)[C@H]2c2ccc(Cl)cc2)cc1 (racemic) | 2 (≈ 4.43 µM) | > 64 | 4 (≈ 8.86 µM) |
| Fc1ccc(N2N=C(c3ccc(Br)cc3)[C@H](n3ccnc3)[C@H]2c2ccc(Br)cc2)cc1 (racemic) | 8 (≈ 14.8 µM) | > 64 | 4 (≈ 7.4 µM) |
| Fc1ccc(N2N=C(c3ccccc3)[C@H](n3ccnc3)[C@H]2c2ccccc2)cc1 (racemic) | 0.06 (≈ 0.157 µM) | 1 (≈ 2.61 µM) | 8 (≈ 20.9 µM) |
| Fc1ccc(N2N=C(c3ccc(Cl)cc3Cl)[C@@H](n3ccnc3)[C@@H]2c2ccc(Cl)cc2Cl)cc1 (racemic) | 1 (≈ 1.92 µM) | > 64 | 16 (≈ 30.8 µM) |
| Clc1ccc(C2=NN(c3ccccc3)[C@H](c3ccc(Cl)cc3)[C@H]2n2ccnc2)cc1 (racemic) | 2 (≈ 4.62 µM) | 64 (≈ 148 µM) | 4 (≈ 9.23 µM) |
| c1ccc(C2=NN[C@H](c3ccccc3)[C@H]2n2ccnc2)cc1 (racemic) | 16 (≈ 55.5 µM) | > 64 | 16 (≈ 55.5 µM) |
| CN1N=C(c2ccccc2)[C@@H](n2ccnc2)[C@H]1c1ccccc1 (racemic) | 1 (≈ 3.31 µM) | 64 (≈ 212 µM) | 8 (≈ 26.5 µM) |
| C[C@@H]1[C@H](O)[C@@H](C)/C=C/C=C/C=C/C=C/C=C/C=C/C=C/[C@H](O[C@@H]2O[C@H](C)[C@@H](O)[C@H](N)[C@@H]2O)C[C@@H]2O[C@](O)(C[C@@H](O)C[C@@H](O)[C@H](O)CC[C@@H](O)C[C@@H](O)CC(=O)O[C@H]1C)C[C@H](O)[C@H]2C(=O)O [AMPHOTERICIN B] | 1 (≈ 1.08 µM) | 1 (≈ 1.08 µM) | – |
| NNC(=O)c1ccncc1 [ISONIAZID] | – | – | 0.5 (≈ 3.65 µM) |
| Clc1ccc(COC(Cn2ccnc2)c2ccc(Cl)cc2Cl)c(Cl)c1 (stereo not given) [MICONAZOLE] | 0.06 (≈ 0.144 µM) | 0.12 (≈ 0.288 µM) | – |
